For experiment [1], the target named is T1, Voltage-dependent L-type calcium channel subunit alpha-1C (Oryctolagus cuniculus, UniProt P15381). Nature of the experiment: Antagonist activity at rabbit Cav1.2 expressed in tsA201 cells assessed as inhibition of voltage pulse-induced calcium current at 200 nM by whole-cell patch-clamp recording. A general note: In patch-clamp work, channel activity is measured electrically.

Experiment [2] concerns the target Voltage-dependent L-type calcium channel subunit alpha-1D (Rattus norvegicus) (UniProt P27732). Description: Antagonist activity at rat Cav1.3 expressed in HEK293 cells assessed as inhibition of voltage pulse-induced calcium current at 200 nM by FLIPR calcium 4 assay. In kind it is functional, cell-based. The following applies: in the assay text read “by whole-cell patch-clamp recording” for “by FLIPR calcium 4 assay”. An outline of the steps:
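Whole-cell patch clamp on tsA201 cells transiently cotransfected with rabbit Cav1.2 α1C or rat Cav1.3 α1D, Cavβ3 and Cavα2δ-1 (1:1:1) plus GFP. GFP cells were recorded after replating at 48 h. Bath (mM): 110 NaCl, 1 MgCl2, 10 BaCl2, 10 HEPES, 10 glucose, 20 CsCl, pH 7.4. Compound was diluted from DMSO stock and perfused. Pulses ran from -60 mV to +10 or 0 mV with tetrodotoxin at about 22 °C. Read-out was percent current inhibition.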

Experiment [3] in a line: Selectivity ratio of antagonist activity at rat Cav1.3 to antagonist activity at rabbit Cav1.2 at 200 nM. In kind it is functional. An outline of the steps:
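Percent inhibition of Cav1.3 current was divided by that of Cav1.2 at the same concentration. Currents were from whole-cell patch clamp in transiently transfected tsA201 cells: Ba2+ bath, pH 7.4, steps from -60 mV, about 22 °C.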

In experiment [4] the target is Voltage-dependent L-type calcium channel subunit alpha-1D (Rattus norvegicus, UniProt P27732). Description: Antagonist activity at rat Cav1.3 expressed in HEK293 cells assessed as inhibition of voltage pulse-induced calcium current by FLIPR calcium 4 assay. The format is functional, cell-based. Put shortly: (§1)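 HEK293 lines stably expressing Cavβ3 and Cavα2δ-1 plus Cav1.2 α1C (rabbit) or Cav1.3 α1D (rat) were selected with zeocin/hygromycin. Calcium signals were read by FLIPR with Calcium 4 dye. IC50 came from 11-point dose-response curves. Signal percentage error (SD/mean) was 6.4% for Cav1.2 and 4.1% for Cav1.3 cells.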

In experiment [5] the target is T1, Voltage-dependent L-type calcium channel subunit alpha-1C. Description: Antagonist activity at rabbit Cav1.2 expressed in HEK293 cells assessed as inhibition of voltage pulse-induced calcium current by FLIPR calcium 4 assay. In kind it is functional, cell-based. An outline of the steps: as §1

T1 sequence (P15381 whole entry): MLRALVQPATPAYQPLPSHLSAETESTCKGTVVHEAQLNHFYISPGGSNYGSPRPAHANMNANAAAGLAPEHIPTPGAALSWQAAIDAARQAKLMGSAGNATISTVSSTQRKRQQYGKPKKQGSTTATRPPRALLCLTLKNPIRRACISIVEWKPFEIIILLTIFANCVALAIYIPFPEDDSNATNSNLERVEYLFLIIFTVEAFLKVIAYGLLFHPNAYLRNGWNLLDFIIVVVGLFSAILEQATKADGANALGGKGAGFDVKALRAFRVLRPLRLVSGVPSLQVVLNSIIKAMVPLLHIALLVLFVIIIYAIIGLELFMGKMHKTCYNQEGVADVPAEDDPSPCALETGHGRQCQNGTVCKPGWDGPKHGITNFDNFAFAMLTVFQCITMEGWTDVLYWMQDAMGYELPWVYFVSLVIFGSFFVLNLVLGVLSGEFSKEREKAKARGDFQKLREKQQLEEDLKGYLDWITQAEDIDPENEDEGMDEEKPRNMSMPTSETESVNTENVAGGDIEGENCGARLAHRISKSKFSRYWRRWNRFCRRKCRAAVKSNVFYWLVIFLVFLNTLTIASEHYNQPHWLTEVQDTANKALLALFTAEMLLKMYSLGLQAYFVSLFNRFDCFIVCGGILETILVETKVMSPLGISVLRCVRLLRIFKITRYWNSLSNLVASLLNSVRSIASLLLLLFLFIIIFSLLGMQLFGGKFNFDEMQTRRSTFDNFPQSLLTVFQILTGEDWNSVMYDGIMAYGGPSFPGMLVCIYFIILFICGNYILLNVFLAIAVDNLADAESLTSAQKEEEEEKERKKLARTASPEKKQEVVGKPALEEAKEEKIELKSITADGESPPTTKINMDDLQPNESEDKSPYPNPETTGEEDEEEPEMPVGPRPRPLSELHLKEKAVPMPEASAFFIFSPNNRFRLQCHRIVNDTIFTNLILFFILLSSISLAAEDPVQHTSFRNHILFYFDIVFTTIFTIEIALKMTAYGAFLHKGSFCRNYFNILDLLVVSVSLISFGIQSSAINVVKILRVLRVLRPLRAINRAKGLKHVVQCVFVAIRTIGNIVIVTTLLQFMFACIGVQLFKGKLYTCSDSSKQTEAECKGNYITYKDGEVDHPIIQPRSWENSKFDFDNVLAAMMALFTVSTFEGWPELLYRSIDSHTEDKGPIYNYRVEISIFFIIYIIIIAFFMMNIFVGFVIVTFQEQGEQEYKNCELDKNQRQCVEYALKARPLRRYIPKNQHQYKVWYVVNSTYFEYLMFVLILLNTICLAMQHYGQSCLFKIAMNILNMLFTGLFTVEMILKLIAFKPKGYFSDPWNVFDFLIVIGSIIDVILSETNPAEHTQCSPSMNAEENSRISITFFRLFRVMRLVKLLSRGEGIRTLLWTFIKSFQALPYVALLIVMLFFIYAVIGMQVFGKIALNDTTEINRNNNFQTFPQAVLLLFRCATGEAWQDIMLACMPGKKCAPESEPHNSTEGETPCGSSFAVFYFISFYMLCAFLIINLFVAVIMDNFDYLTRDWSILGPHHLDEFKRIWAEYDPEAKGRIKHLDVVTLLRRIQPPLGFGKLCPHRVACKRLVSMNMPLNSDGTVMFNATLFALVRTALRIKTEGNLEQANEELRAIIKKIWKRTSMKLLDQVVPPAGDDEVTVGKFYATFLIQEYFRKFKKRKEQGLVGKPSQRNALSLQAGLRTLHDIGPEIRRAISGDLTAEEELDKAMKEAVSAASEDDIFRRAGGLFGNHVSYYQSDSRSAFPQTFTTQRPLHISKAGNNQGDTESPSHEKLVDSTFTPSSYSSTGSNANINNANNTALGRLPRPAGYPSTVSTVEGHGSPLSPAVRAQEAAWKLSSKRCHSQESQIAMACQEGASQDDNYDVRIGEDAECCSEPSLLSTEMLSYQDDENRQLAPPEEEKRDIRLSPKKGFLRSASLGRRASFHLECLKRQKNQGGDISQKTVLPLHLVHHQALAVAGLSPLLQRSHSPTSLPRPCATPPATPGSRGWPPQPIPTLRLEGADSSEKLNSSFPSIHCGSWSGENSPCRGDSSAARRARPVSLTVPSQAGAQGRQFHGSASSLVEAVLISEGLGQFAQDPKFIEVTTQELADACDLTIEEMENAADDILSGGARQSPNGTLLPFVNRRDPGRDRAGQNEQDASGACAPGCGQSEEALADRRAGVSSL
Sequence of Voltage-dependent L-type calcium channel subunit alpha-1D (Rattus norvegicus) (P27732 whole entry, the tested form may be a part): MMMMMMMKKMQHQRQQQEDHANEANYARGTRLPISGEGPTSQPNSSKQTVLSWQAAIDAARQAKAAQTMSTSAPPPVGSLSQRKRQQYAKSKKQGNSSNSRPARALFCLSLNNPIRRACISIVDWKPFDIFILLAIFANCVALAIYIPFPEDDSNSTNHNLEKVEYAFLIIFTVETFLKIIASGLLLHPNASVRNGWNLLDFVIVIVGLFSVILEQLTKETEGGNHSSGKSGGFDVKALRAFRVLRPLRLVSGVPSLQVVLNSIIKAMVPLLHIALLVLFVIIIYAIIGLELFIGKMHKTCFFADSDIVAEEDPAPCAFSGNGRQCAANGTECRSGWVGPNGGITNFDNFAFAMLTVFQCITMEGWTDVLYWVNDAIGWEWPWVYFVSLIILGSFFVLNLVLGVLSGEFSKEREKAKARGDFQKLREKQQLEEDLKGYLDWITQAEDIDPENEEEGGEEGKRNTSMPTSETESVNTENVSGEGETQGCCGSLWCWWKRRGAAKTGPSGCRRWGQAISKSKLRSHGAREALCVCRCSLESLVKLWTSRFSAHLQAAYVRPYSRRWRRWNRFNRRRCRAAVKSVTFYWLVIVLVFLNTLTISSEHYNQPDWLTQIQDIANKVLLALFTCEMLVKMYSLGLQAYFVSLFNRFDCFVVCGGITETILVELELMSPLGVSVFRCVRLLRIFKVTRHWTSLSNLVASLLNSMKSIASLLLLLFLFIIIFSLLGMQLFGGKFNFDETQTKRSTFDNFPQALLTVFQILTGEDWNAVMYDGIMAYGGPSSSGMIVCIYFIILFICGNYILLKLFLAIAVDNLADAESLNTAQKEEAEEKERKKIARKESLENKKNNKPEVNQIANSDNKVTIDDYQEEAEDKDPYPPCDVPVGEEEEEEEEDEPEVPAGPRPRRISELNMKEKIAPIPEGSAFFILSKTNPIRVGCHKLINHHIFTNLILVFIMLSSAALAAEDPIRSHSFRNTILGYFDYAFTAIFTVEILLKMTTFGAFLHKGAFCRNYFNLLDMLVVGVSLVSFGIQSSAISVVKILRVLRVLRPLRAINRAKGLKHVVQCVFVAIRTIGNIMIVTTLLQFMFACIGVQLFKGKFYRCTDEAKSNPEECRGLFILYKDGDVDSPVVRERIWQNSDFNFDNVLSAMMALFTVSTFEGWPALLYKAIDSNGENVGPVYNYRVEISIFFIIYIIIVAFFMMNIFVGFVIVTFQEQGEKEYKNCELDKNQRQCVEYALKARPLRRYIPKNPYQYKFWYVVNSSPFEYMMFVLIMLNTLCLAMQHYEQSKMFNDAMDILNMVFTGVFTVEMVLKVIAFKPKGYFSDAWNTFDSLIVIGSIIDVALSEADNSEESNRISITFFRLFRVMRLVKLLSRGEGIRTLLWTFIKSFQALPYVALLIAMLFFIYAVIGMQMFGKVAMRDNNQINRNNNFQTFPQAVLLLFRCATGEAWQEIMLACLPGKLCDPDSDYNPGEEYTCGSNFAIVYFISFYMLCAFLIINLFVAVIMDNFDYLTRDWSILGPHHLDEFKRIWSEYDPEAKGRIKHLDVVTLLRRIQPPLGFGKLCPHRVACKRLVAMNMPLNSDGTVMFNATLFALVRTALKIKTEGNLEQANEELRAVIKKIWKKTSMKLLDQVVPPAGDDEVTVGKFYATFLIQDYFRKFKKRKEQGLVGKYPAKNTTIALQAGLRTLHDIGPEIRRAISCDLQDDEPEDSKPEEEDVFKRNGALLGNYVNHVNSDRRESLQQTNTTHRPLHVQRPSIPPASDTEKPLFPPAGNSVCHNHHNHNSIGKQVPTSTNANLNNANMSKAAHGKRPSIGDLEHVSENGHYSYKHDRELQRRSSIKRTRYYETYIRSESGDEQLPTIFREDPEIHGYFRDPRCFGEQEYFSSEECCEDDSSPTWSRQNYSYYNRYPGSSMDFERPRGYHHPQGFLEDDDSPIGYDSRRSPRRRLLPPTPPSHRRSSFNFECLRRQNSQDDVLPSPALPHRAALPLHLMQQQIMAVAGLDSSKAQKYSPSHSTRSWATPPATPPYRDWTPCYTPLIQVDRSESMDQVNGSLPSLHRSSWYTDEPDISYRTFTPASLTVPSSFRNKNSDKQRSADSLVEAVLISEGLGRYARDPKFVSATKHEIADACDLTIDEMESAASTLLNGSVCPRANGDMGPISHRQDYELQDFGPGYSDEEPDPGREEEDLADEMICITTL
Sequence of Voltage-dependent L-type calcium channel subunit alpha-1D (P27732 whole entry): as the sequence (P27732 whole entry, the tested form may be a part) above

As for `CCOC(=O)C1=C(C)NC(C)=C(C(=O)OCC)C1c1cc([N+](=O)[O-])ccc1Cl`, in experiment [1], the inhibition at 0.2 µM amounted to 97%. In addition, the inhibition in experiment [2] is 89%. Further, in experiment [3], the Selectivity ratio amounted to 0.92.
Take `CCOC(=O)C1=C(C)NC(C)=C(C(=O)OCC)C1c1ccccc1I`: the inhibition at 0.2 µM in experiment [1] came to 96%. For the same compound, in experiment [2], the inhibition is 95%. Also, the Selectivity ratio in experiment [3] turned out to be 0.99.
In the case of `CCOC(=O)C1=C(C)NC(C)=C(C(=O)OCC)C1c1cc(Br)cc(Br)c1`, the inhibition at 0.2 µM in experiment [1] came out at 74%. Besides, in experiment [2], the inhibition stood at 72%. In experiment [3], the Selectivity ratio was 0.98.
Taken in the same sequence, the figures for `CCOC(=O)C1=C(C)NC(C)=C(C(=O)OCC)C1C1CCCCC1` were 26%, 21% and 0.81.
Turning to `CCOC(=O)C1=C(C)NC(C)=C(C(=O)OCC)C1c1ccc2ccccc2c1`, the inhibition at 0.2 µM in experiment [1] worked out at 16%. Also, the inhibition in experiment [2] is 12%. For the same compound, the Selectivity ratio in experiment [3] amounted to 0.75.
As to `COC(=O)C1=C(C)NC(C)=C(C(=O)OC(C)(C)C)C1c1cccc([N+](=O)[O-])c1` (stereo not drawn) [MEBUDIPINE], in experiment [1], the inhibition at 0.2 µM is 91%. The inhibition in experiment [2] was found to be 85%. For the same compound, the Selectivity ratio in experiment [3] was found to be 0.93.
Turning to `CCOC(=O)C1=C(C)NC(C)=C(C(=O)OCC)C1c1ccccc1-c1ccccc1`, the inhibition at 0.2 µM in experiment [1] came to 73%. In addition, the inhibition in experiment [2] is 65%. Besides, in experiment [3], the Selectivity ratio amounted to 0.89.
For the compound `CC1=C(C(=O)OCC(C)C)C(c2cccc([N+](=O)[O-])c2)C(C(=O)OCC(C)C)=C(C)N1`, the inhibition at 0.2 µM in experiment [1] was determined as 52%. In addition, the inhibition in experiment [2] amounted to 59%. Besides, the Selectivity ratio in experiment [3] was 1.14.
For `COC(=O)C1=C(C)NC(C)=C(C(=O)OCC(C)C)C1c1cccc([N+](=O)[O-])c1` (stereo not drawn), the inhibition at 0.2 µM in experiment [1] came out at 94%. For the same compound, in experiment [2], the inhibition came out at 90%. The Selectivity ratio in experiment [3] came out at 0.96.
As for `CCCC1C(C(=O)OCC)=C(C)NC(C)=C1C(=O)OCC`, the inhibition at 0.2 µM in experiment [1] is 42%. Moreover, the inhibition in experiment [2] came out at 36%. Also, the Selectivity ratio in experiment [3] amounted to 0.86.
For the compound `CCOC(=O)C1=C(C)NC(C)=C(C(=O)OCC)C1c1ccsc1`, the inhibition at 0.2 µM in experiment [1] came to 54%. The inhibition in experiment [2] turned out to be 50%. Moreover, in experiment [3], the Selectivity ratio amounted to 0.93.
As to `C=CCOC(=O)C1=C(C)NC(C)=C(C(=O)OCC)C1c1cccc([N+](=O)[O-])c1` (stereo not drawn), the IC50 in experiment [4] turned out to be 15 nM; in experiment [5], 25 nM.
Regarding `C=CCOC(=O)C1=C(C)NC(C)=C(C(=O)OCC)C1c1ccc2ccccc2c1` (stereo not drawn), the IC50 in experiment [4] stood at 2160 nM; in experiment [5], 1310 nM.
With `CCOC(=O)C1=C(C)NC(C)=C(C(=O)OCC)C1c1ccoc1`, in experiment [1], the inhibition at 0.2 µM was 56%. The inhibition in experiment [2] stood at 32%. The Selectivity ratio in experiment [3] is 0.57.
Turning to `COC(=O)C1=C(C)NC(C)=C(C(=O)OCCCl)C1c1cccc([N+](=O)[O-])c1` (stereo not drawn), the values for the IC50 in experiment [4] and in experiment [5] were 22 nM and 26 nM, respectively.
The matching figures for `CCOC(=O)C1=C(C)NC(C)=C(C(=O)OCC)C1(C)c1ccccc1`: 2140 nM and 630 nM.
`CCOC(=O)C1=C(C)NC(COC)=C(C(=O)OC)C1c1cccc([N+](=O)[O-])c1` (stereo not drawn): the IC50 in experiment [4] amounted to 96 nM; in experiment [5], 14 nM.
With `CCOC(=O)C1=C(C)NC(C)=C(C(=O)OCC)C1c1cc(C(F)(F)F)cc(C(F)(F)F)c1`, in experiment [1], the inhibition at 0.2 µM is 38%. For the same compound, in experiment [2], the inhibition is 38%. Besides, the Selectivity ratio in experiment [3] is 1.
As to `CCOC(=O)C1=C(C)NC(COC(C)=O)=C(C(=O)OCC)C1c1cccc([N+](=O)[O-])c1` (stereo not drawn), the values for the IC50 in experiment [4] and in experiment [5] were 37 nM and 10 nM, respectively.
Regarding `CCOC(=O)C1=C(C)NC(CC)=C(C(=O)OCC)C1c1cccc([N+](=O)[O-])c1` (stereo not drawn), the inhibition at 0.2 µM in experiment [1] was 93%. Further, the inhibition in experiment [2] amounted to 88%. Besides, the Selectivity ratio in experiment [3] amounted to 0.95.
For `COC(=O)C1=C(C)N=C(C)/C(=C(/O)OC)C1(C)c1ccccc1` (stereo not drawn), the 50% inhibitory concentration (IC50) in experiment [4] stood at 2310 nM; in experiment [5], 1470 nM.
Regarding `COC(=O)C1=C(C)NC(C)=C(C(=O)OCCOc2ccccc2Cl)C1c1cccc([N+](=O)[O-])c1` (stereo not drawn), the IC50 in experiment [4] amounted to 46 nM; in experiment [5], 19 nM.
`C=CCOC(=O)C1=C(C)NC(C)=C(C(=O)OC)C1c1cccc([N+](=O)[O-])c1` (stereo not drawn): the IC50 in experiment [4] and in experiment [5] was 15 nM each time.
Take `CCOC(=O)C1=C(C(F)(F)F)NC(C(F)(F)F)=C(C(=O)OCC)C1c1cccc([N+](=O)[O-])c1`: in experiment [1], the inhibition at 0.2 µM came out at 34%. Also, in experiment [2], the inhibition stood at 38%. Moreover, the Selectivity ratio in experiment [3] was 1.11.
With `CCOC(=O)C1=C(C)NC(C)=C(C(=O)OCC)C1c1cccc(F)c1F`, the IC50 was determined as 10 nM in experiment [4] and 15 nM in experiment [5].
In the case of `COC(=O)C1=C(C)NC(C)=C(C(=O)OC(C)C)C1c1cccc([N+](=O)[O-])c1` (stereo not drawn), in experiment [1], the inhibition at 0.2 µM is 96%. For the same compound, in experiment [2], the inhibition turned out to be 89%. In addition, the Selectivity ratio in experiment [3] was 0.93.
For the compound `COC(=O)C1=C(C)NC(C)=C(C(=O)OCCC#N)[C@@H]1c1cccc([N+](=O)[O-])c1`, the IC50 in experiment [4] was determined as 399 nM; in experiment [5] it was 262 nM.
On to `COC(=O)C1=C(C)NC(C)=C(C(=O)OCC2CC2)C1c1cccc([N+](=O)[O-])c1` (stereo not drawn), for which the results for the IC50 in experiment [4] and in experiment [5] were 21 nM and 28 nM, respectively.
Regarding `CCOC(=O)C1=C(C)NC(COC)=C(C(=O)OC)C1c1ccccc1[N+](=O)[O-]` (stereo not drawn), the figures for the IC50 in experiment [4] and in experiment [5] were 790 nM and 1760 nM, respectively.
As for `CCOC(=O)C1=C(C)NC(C(OCC)OCC)=C(C(=O)OCC)C1c1cccc([N+](=O)[O-])c1` (stereo not drawn), the values for the IC50 in experiment [4] and in experiment [5] were 615 nM and 460 nM, respectively.
For the compound `CCOC(=O)C1=C(C)NC(COC(=O)c2ccccc2)=C(C(=O)OCC)C1c1cccc([N+](=O)[O-])c1` (stereo not drawn), the half-maximal inhibitory concentration (IC50) in experiment [4] amounted to 170 nM; in experiment [5], 210 nM.
`C=C(C)CCOC(=O)C1=C(C)NC(C)=C(C(=O)OC)C1c1cccc([N+](=O)[O-])c1` (stereo not drawn): the IC50 in experiment [4] was 47 nM; in experiment [5], 23 nM.
Regarding `CCOC(=O)C1=C(C)N=C(C)/C(=C(/O)OCC)C1c1ccncc1` (stereo not drawn), in experiment [1], the inhibition at 0.2 µM is 27%. Further, the inhibition in experiment [2] amounted to 15%. The Selectivity ratio in experiment [3] was found to be 0.56.
For `COC(=O)C1=C(C)NC(C)=C(C(=O)OC)C1c1ccccc1SC`, the IC50 in experiment [4] amounted to 35 nM; in experiment [5] it was 8 nM.
As to `COC(=O)C1=C(C)NC(C)=C(C(=O)OCCCCc2ccc(OC)cc2)C1c1cccc([N+](=O)[O-])c1` (stereo not drawn), the IC50 in experiment [4] came out at 38 nM; in experiment [5], 17 nM.
The matching figures for `COC(=O)C1=C(C)NC(C)=C(C(=O)OC2Cc3ccccc3C2)C1c1cccc([N+](=O)[O-])c1` (stereo not drawn): 43 nM and 72 nM.
For the compound `CCOC(=O)C1=C(C)NC(C)=C(C(=O)OCC)C1c1ccccc1SC`, the 50% inhibitory concentration (IC50) in experiment [4] was 15 nM; in experiment [5] it was 8 nM.
As to `CCOC(=O)C1=C(C(F)(F)F)NC(C(F)(F)F)=C(C(=O)OCC)C1c1cccc(C(F)(F)F)c1`, in experiment [1], the inhibition at 0.2 µM is 61%. Further, the inhibition in experiment [2] came to 67%. Further, the Selectivity ratio in experiment [3] came out at 1.1.
In the case of `COC(=O)C1=C(C)NC(C)=C(C(=O)OCCCOc2ccccc2)C1c1cccc([N+](=O)[O-])c1` (stereo not drawn), the figures for the IC50 in experiment [4] and in experiment [5] were 11 nM and 9 nM, respectively.
Take `COC(=O)C1=C(C)NC(C)=C(C(=O)OCc2c(Cl)cc(Cl)cc2Cl)C1c1cccc([N+](=O)[O-])c1` (stereo not drawn): the results for the IC50 in experiment [4] and in experiment [5] were 34 nM and 10 nM, respectively.

As usually defined, the inhibition is the relative decrease from the control value, in per cent. Usually IC50 stands for the midpoint of a concentration-inhibition curve.

For the origin of these results see ChEMBL document CHEMBL1158565, “Antagonism of 4-substituted 1,4-dihydropyridine-3,5-dicarboxylates toward voltage-dependent L-type Ca2+ channels Ca V 1.3 and Ca V 1.2” (Bioorg Med Chem, 2010).
